In ChEMBL document CHEMBL1141075, “4-Oxo-4,7-dihydrothieno[2,3-b]pyridines as non-nucleoside inhibitors of human cytomegalovirus and related herpesvirus polymerases” (J Med Chem, 2005):

Legend:
[1] = test system: Vero; test: Antiviral activity against herpes simplex virus type 2 (V826A) plaque forming unit grown on Human foreskin fibroblast cells upon incubation for 1 hour at 37 degrees C with compound dissolved in DMSO; type: functional, cell-based; conditions: Chlorocebus sabaeus
Outline: (§1)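 Plaque reduction: about 50 PFU added per well of a 24-well dish of the appropriate cells, 1 h at 37 °C, then the inoculum was replaced by drug-containing DMEM with 10% FBS and 0.8% carboxymethyl cellulose. DMSO stocks were 200-fold. Plates were held at 37 °C until plaques formed. Plaques were counted microscopically or after crystal violet stain. Percent inhibition was taken against the uninhibited control, with IC50 by linear regression.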

[2] = test system: HFF; test: Antiviral activity against human cytomegalovirus Ad169 (WT) plaque forming unit grown on Human foreskin fibroblast cells upon incubation for 1 hour at 37 degrees C with compound dissolved in DMSO; type: functional, cell-based, Human betaherpesvirus 5; outline: as §1
[3] = test system: Vero; test: Antiviral activity against herpes simplex virus type 2 (WT) plaque forming unit grown on Human foreskin fibroblast cells upon incubation for 1 hour at 37 degrees C with compound dissolved in DMSO; type: functional, cell-based; conditions: Chlorocebus sabaeus
Outline: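 Plaque reduction: about 50 PFU per well onto the appropriate cell monolayer, adsorbed 1 h at 37 °C. Inoculum was then replaced with DMEM containing 10% FBS, 0.8% carboxymethyl cellulose and diluted compound from 200-fold DMSO stocks. Plates were held at 37 °C until plaques formed, which were counted microscopically or after crystal violet staining. IC50 came from linear regression of % inhibition versus untreated control, as the mean of two determinations.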

[4] = test system: Vero; test: Antiviral activity against herpes simplex virus type 1 KOS (WT) plaque forming unit grown on African green monkey kidney Vero cells upon incubation for 1 hour at 37 degrees C with compound dissolved in DMSO; conditions: Chlorocebus sabaeus
[5] = test system: Vero; test: Antiviral activity against herpes simplex virus type 1 KOS (AraAr13) plaque forming unit grown on Human foreskin fibroblast cells upon incubation for 1 hour at 37 degrees C with compound dissolved in DMSO; type: functional, cell-based; conditions: Chlorocebus sabaeus; outline: as §1
[6] = test system: Vero; test: Antiviral activity against herpes simplex virus type 1 KOS (PAAr5) plaque forming unit grown on African green monkey kidney Vero cells upon incubation for 1 hour at 37 degrees C with compound dissolved in DMSO; conditions: Chlorocebus sabaeus
[7] = test system: Vero; test: Antiviral activity against herpes simplex virus type 1 Patton(BWr) plaque forming unit grown on Human foreskin fibroblast cells upon incubation for 1 hour at 37 degrees C with compound dissolved in DMSO; type: functional, cell-based; conditions: Chlorocebus sabaeus; outline: as §1
[8] = test system: Vero; test: Antiviral activity against herpes simplex virus type 1 KOS (V823A) plaque forming unit grown on Human foreskin fibroblast cells upon incubation for 1 hour at 37 degrees C with compound dissolved in DMSO; type: functional, cell-based; conditions: Chlorocebus sabaeus; outline: as §1
[9] = test system: HFF; test: Antiviral activity against human cytomegalovirus Ad169 (V823A) plaque forming unit grown on Human foreskin fibroblast cells upon incubation for 1 hour at 37 degrees C with compound dissolved in DMSO; type: functional, cell-based, Human betaherpesvirus 5; outline: as §1
[10] = test system: Vero; test: Antiviral activity against herpes simplex virus type 1 KOS (PFAr2) plaque forming unit grown on Human foreskin fibroblast cells upon incubation for 1 hour at 37 degrees C with compound dissolved in DMSO; type: functional, cell-based; conditions: Chlorocebus sabaeus; outline: as §1
[11] = test system: Vero; test: Antiviral activity against herpes simplex virus type 1 Patton (WT) plaque forming unit grown on Human foreskin fibroblast cells upon incubation for 1 hour at 37 degrees C with compound dissolved in DMSO; type: functional, cell-based; conditions: Chlorocebus sabaeus; outline: as §1
[12] = molecular target: T1, DNA polymerase catalytic subunit (Herpes simplex virus (type 1 / strain 17), UniProt P04293); test: Inhibition of herpes simplex virus type 1 DNA polymerase (95 uL) activity in a solution containing […] HEPES (pH 7.5), incubation for 12 minutes at 26 degrees C; set-up: species or system Human alphaherpesvirus 1
T1 sequence (P04293 whole entry): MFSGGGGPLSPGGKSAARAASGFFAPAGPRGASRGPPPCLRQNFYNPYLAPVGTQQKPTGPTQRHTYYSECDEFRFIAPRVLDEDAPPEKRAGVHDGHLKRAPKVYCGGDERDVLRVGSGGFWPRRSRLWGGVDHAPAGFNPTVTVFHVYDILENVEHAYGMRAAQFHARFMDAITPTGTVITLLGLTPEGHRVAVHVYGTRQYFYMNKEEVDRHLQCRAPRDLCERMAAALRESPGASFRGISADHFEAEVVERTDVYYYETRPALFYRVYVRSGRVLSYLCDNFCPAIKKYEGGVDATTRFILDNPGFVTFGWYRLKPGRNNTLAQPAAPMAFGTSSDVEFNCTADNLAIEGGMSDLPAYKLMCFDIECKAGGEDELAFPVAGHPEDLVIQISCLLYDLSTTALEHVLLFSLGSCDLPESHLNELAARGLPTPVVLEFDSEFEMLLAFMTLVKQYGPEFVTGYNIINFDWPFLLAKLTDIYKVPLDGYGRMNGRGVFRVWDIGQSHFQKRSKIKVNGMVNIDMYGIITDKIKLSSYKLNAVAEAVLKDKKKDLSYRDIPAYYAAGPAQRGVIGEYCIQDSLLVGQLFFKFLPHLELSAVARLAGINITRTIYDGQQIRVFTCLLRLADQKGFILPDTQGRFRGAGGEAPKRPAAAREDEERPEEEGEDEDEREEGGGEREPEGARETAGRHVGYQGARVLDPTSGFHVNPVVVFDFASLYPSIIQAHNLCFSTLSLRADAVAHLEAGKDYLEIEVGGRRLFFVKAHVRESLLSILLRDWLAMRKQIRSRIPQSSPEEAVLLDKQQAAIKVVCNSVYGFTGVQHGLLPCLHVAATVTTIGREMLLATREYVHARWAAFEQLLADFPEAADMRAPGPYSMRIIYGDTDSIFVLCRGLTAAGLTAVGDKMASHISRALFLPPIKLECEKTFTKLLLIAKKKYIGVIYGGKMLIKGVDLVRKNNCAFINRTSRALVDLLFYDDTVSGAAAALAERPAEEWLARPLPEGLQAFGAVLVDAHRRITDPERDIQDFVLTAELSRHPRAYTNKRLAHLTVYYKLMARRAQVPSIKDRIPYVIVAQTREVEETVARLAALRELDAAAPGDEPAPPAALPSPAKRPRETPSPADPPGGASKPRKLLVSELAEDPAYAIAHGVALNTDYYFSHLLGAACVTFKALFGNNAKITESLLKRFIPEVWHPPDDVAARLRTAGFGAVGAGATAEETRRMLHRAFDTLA

Cn1cc(C(=O)NCc2ccc(Cl)cc2)c(=O)c2cc(CN3CCOCC3)sc21
IC50 [1]: > 50000 nM
IC50 [2]: 1500 nM
IC50 [3]: 800 nM
IC50 [4]: 5600 nM
IC50 [5]: 2100 nM
IC50 [6]: 800 nM
IC50 [7]: 2500 nM
IC50 [8]: > 50000 nM
IC50 [9]: 6200 nM
IC50 [10]: 2500 nM
IC50 [11]: 5400 nM

Cn1cc(C(=O)NCc2ccc(Cl)cc2)c(=O)c2cc(CN3CCOCC3)ccc21
IC50 [12]: 600 nM

O=C(NCc1ccc(Cl)cc1)c1cnc2ccc(CCCO)cc2c1O
IC50 [12]: 300 nM
